Source: PubChem BioAssay
Compounds with a hit are over-represented: about 2.6% of the library has one in this group of screens.
GRK2 aptamer HTS: human GRK2 inhibition via aptamer displacement. P25098. bead flow cytometry, FAM-aptamer displacement from GRK2. inhibition of aptamer binding, % at 10 µM. hit rate 0.59% among 330,000;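 active = inhibition of aptamer binding above 40%, roughly 3 SD of noise, on plates passing a quality check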;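 note: median bead fluorescence of bound FAM aptamer so fluorescent compounds give negative values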
Myeloid diff 2: myeloid differentiation induction. ER-HoxA9 myeloid progenitors, lysozyme-GFP differentiation, flow cytometry. calls only at 10 µM. AID 624256. hit rate 1% among 360,000;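 active = normalized GFP-positive differentiation at or above the plate's own cutoff, the solvent-only control mean plus 3 SD; inconclusive = no clear call, values can overlap the other calls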;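 note: cells exposed to compound for four days before flow analysis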
SKN-1 inh: blocks SKN-1 activity in C. elegans; C. elegans VP596 Pgst-4::GFP/RFP ratio, acrylamide-induced, 24 h; inhibition, % at 21.8 µM; hit rate 0.49% among 360,000; AID 624304;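 active = interference check ratio from 0.5 to 1.5 plus GFP to RFP signal ratio inhibition reaching or exceeding a fixed threshold, cut at about 30% in these data, passing the limit was not always enough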
Rin1 Abl inh: blocks binding of human Rin1 to Abl; P00519+Q13671; TR-FRET Rin1/Abl binding, biochemical; inhibition, % at 7.35 µM; hit rate 0.4% among 360,000; in the data active = inhibition above about 5%, passing the limit was not always enough
Target sequence (P00519 whole entry, looked up): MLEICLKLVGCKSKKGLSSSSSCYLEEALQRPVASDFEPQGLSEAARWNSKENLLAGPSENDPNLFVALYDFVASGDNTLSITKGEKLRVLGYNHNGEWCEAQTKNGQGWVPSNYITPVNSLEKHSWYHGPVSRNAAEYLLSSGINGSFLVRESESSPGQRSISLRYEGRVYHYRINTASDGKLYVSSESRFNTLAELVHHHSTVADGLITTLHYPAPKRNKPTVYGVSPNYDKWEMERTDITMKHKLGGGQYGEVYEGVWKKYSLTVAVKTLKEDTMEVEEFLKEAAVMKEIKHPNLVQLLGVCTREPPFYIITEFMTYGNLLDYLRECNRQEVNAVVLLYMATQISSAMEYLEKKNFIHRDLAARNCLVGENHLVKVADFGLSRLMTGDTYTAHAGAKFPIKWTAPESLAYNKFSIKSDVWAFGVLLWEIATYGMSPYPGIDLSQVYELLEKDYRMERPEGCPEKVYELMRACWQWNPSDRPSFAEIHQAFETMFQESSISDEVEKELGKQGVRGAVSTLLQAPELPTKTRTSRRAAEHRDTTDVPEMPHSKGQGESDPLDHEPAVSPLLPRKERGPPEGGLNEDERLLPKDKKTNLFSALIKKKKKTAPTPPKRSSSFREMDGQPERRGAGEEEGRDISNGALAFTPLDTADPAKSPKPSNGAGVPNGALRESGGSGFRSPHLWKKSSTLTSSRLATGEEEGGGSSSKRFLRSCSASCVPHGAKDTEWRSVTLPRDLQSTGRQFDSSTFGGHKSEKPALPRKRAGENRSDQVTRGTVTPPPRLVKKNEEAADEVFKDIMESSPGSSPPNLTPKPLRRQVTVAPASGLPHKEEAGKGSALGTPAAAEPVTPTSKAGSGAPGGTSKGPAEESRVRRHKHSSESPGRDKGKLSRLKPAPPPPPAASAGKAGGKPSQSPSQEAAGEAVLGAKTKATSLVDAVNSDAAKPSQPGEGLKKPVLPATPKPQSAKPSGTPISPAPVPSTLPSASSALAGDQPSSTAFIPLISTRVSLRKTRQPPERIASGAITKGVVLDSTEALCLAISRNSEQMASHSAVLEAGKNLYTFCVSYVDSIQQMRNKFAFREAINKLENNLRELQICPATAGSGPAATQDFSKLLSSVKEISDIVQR
Target sequence (Q13671 whole entry, looked up): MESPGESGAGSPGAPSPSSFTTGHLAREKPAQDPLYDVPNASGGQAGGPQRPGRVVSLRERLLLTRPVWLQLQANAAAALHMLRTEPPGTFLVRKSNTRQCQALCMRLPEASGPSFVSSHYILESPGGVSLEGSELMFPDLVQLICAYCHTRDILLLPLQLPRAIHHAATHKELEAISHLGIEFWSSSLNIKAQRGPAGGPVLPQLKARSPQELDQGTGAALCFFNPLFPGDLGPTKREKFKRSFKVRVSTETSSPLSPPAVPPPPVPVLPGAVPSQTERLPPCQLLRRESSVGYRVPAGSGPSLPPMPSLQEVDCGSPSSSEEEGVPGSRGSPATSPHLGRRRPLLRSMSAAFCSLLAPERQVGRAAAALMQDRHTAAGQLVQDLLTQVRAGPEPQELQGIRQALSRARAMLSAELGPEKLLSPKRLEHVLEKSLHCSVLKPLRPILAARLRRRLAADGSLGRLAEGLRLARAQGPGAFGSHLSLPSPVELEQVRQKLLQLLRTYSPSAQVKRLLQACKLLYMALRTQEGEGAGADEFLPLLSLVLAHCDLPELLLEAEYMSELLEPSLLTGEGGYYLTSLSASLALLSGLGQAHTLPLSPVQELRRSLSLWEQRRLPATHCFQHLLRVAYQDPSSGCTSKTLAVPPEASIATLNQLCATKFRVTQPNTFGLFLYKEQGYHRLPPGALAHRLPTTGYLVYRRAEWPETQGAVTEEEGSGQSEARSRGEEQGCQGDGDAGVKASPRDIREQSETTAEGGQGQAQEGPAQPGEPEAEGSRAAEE
T cell modulator: T cell immune modulators affecting CD8 T cell-vesicle binding. 2C CD8+ T cell-vesicle binding, flow cytometry; hits give low values. response (vesicle binding), % at 7 µM. hit rate 0.068% among 330,000. AID 2052;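 active = response, share of CD8 T cells binding vesicles, and their 90th percentile fluorescence all below set limits, cut at about 80% in these data, passing the limit was not always enough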;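 note: values below 100% mean blocked vesicle binding to the CD8+ T cells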
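Material: murine 2C transgenic CD8+ T lymphocytes / Also added: QL9-peptide-loaded Drosophila micro-vesicles bearing Ld, ICAM-1 and B7-1 / Schedule: binding step 1.5 h, 37 °C, antibody labelling 20 min, ice / Signal: flow cytometry, PE anti-B7-1 (FL2) versus Alexa647 anti-CD8 (FL8), PFA-fixed / Evaluation: percent CD8+ FL2 mean versus row control / Benchmarks: naked versus QL9-loaded vesicles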
Rce1 inhib: blocks yeast Ras-converting enzyme. yeast membranes, quenched prenylated peptide cleavage fluorescence. calls only. hit rate 0.27% among 290,000. AID 2563;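 active = fall in fluorescence gain of 50% or more versus controls, with final raw signal at or below 3038400; inconclusive = same 50% fall but final raw signal above 3038400; inactive = fall in fluorescence gain under 50%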;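 note: plate controls were neutral control wells for no effect and wells lacking membranes for full effect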
GRK2 CP1: human GRK2 inhibition confirmation, cherry pick 1; aptamer displacement, % at 10 µM; AID 504451; hit rate 4% among 2,000; bead-bound GRK2, FAM-aptamer displacement, flow cytometry; shares compounds with GRK2 aptamer HTS;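 active = aptamer displacement above 40%, near three times the noise of non-fluorescent compounds, on plates passing quality checks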;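 note: negative values mostly reflect intrinsic compound fluorescence rather than true enhancement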
Aptamer quench SP: aptamer fluorescence quenching in GRK2 counter-screen. shares compounds with GRK2 aptamer HTS. Carboxyfluorescein RNA aptamer on beads, flow cytometry quenching; hits give low values. fluorescence response (% of DMSO), % at 10 µM. 2,000 tested, under 10 active. AID 504580;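 active = compounds that quench the bead-bound fluorescent RNA probe, cutting fluorescence to under half of the solvent control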;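 note: counterscreen run without GRK2 so only probe quenching by compound is measured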
GRK2 confirm 2: confirmation of human GRK2 inhibitors binding RNA aptamer site; shares compounds with GRK2 aptamer HTS; bead-bound GRK2, FAM-aptamer displacement, flow cytometry; inhibition of aptamer binding, % at 10 µM; 360 tested, under 10 active;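 active = inhibition of aptamer binding above 40%, about triple the noise seen with nonglowing compounds, on plates passing quality control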;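 note: negative values mostly come from compounds that fluoresce themselves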
FAM quench SP: counter-screen for GRK2 binding hits: quenchers of fluorescent RNA aptamer; AID 588494; fluorescence response vs DMSO, % at 10 µM; carboxyfluorescein RNA aptamer beads, flow cytometry quenching; hits give low values; 360 tested, under 10 active; shares compounds with GRK2 aptamer HTS;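 active = response vs DMSO under 50%, meaning signal dropped by over half, treated as fluorescence quencher; inconclusive = no clear call, values can overlap the other calls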;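 note: labelled aptamer on streptavidin beads without GRK2 as a quench counter-screen; 100% = bead fluorescence of DMSO wells and lower means quenching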
Active calls of the source: *.

For Cc1ccc2c(c1)C1CN(C)CCC1N2C(=O)COc1ccc(S(=O)(=O)N2CCOCC2)cc1 (stereo not given) the results were GRK2 aptamer HTS 0, Myeloid diff 2 inactive, SKN-1 inh 0, Rin1 Abl inh 1, Rce1 inhib inactive, GRK2 CP1 -3 and Aptamer quench SP 102.
For COc1ccc(-n2nnnc2C(c2cccc3ccccc23)N2CCC3(CC2)C(=O)NCN3c2ccccc2)cc1 (stereo not given) the results were Myeloid diff 2 inactive, SKN-1 inh 8 and Rin1 Abl inh 1.
For CNC(=O)Oc1ccc(C(=O)N2c3ccccc3NC(=O)C2C)cc1 (stereo not given) the results were GRK2 aptamer HTS 2, Myeloid diff 2 inactive, SKN-1 inh 22, Rin1 Abl inh 2, T cell modulator 370 and Rce1 inhib inactive.
COc1ccc(C(=O)C23CN4CN(CN(C4)C2)C3)cc1 was read as GRK2 aptamer HTS 43*, Myeloid diff 2 inactive, SKN-1 inh -26, Rin1 Abl inh 0, T cell modulator 152, Rce1 inhib inactive, GRK2 CP1 -9 and Aptamer quench SP 100.
Cc1cc(C(=O)OCC(=O)Nc2ccccc2F)c(C)n1C1CC1 was read as Myeloid diff 2 inactive, SKN-1 inh 18 and Rin1 Abl inh 2.
`O=C1CN=C(c2cc([N+](=O)[O-])ccc2Cl)c2cc([N+](=O)[O-])ccc2N1` gave GRK2 aptamer HTS 0, Myeloid diff 2 inactive, SKN-1 inh -13, Rin1 Abl inh 1, T cell modulator 799 and Rce1 inhib inactive.
`O=c1[nH]c(CN2CC=C(c3ccccc3)CC2)nc2cc(C(F)(F)F)ccc12` gave GRK2 aptamer HTS 1, Myeloid diff 2 active, SKN-1 inh -13, Rin1 Abl inh 0, T cell modulator 443 and Rce1 inhib inactive.
`Cc1ccc(-c2nc3ccccc3c(=O)n2-c2ncccc2C)cc1` gave GRK2 aptamer HTS 60*, Myeloid diff 2 inactive, SKN-1 inh -8, Rin1 Abl inh -1, T cell modulator inactive, Rce1 inhib inactive, GRK2 CP1 2 and Aptamer quench SP 95.
Screening COc1ccc(CCn2c(O)c(C=Nc3ccc(NC(C)=O)cc3)c(=O)[nH]c2=O)cc1OC returned GRK2 aptamer HTS 2, Myeloid diff 2 inactive, SKN-1 inh 9, Rin1 Abl inh 1, T cell modulator 412 and Rce1 inhib inactive.
For C[C@]12CCC3C(CC[C@H]4C[C@H](O)CC[C@]34C)C1CC(=O)[C@@H]2O (stereo not given in full) the results were GRK2 aptamer HTS 100*, Myeloid diff 2 inactive, SKN-1 inh 9, Rin1 Abl inh 2, T cell modulator 487, GRK2 CP1 -4 and Aptamer quench SP 98.
`Fc1cccc(-c2ccc3c(c2)CN(C(=S)NCCc2ccccc2)Cc2cnnn2-3)c1` gave Myeloid diff 2 inactive, SKN-1 inh -3 and Rin1 Abl inh 0.
For O=c1[nH]c(=S)n(-c2ccccc2)c(O)c1C=NCCN1CCNCC1 the results were GRK2 aptamer HTS 89*, Myeloid diff 2 inactive, SKN-1 inh 7, Rin1 Abl inh 1, T cell modulator 156, Rce1 inhib inactive, GRK2 CP1 -1 and Aptamer quench SP 99.
Screening Cc1nn(-c2ccccc2)c2c1C(c1ccc3c(c1)OCO3)SCC(=O)N2 (stereo not given) returned GRK2 aptamer HTS 26, Myeloid diff 2 inactive, SKN-1 inh 13, Rin1 Abl inh 1, T cell modulator 612, Rce1 inhib inactive, GRK2 CP1 2 and Aptamer quench SP 104.
CCOc1ccc(N=Cc2c(O)n(CCc3ccc(OC)c(OC)c3)c(=O)[nH]c2=O)cc1 was read as GRK2 aptamer HTS 100*, Myeloid diff 2 inactive, SKN-1 inh -2, Rin1 Abl inh 1, T cell modulator 997, Rce1 inhib inactive, GRK2 CP1 -5 and Aptamer quench SP 97.
`COc1ccccc1N1CCN(Cc2ccc(F)cc2)CC1` gave GRK2 aptamer HTS 0, Myeloid diff 2 inactive, SKN-1 inh 7, Rin1 Abl inh 1, T cell modulator 258 and Rce1 inhib inactive.
For Nc1ccc2ccc3cccc[n+]3c2c1 the results were GRK2 aptamer HTS 52*, Myeloid diff 2 active, SKN-1 inh -100, Rin1 Abl inh -119, T cell modulator 452, Rce1 inhib inactive, GRK2 CP1 6 and Aptamer quench SP 44*.
For Cc1ccccc1-n1c(/C=C/c2ccccn2)nc2ccccc2c1=O the results were GRK2 aptamer HTS 2, Myeloid diff 2 inactive, SKN-1 inh -12, Rin1 Abl inh 0, T cell modulator 187 and Rce1 inhib inactive.
Cc1cc(=O)oc2cc(OCC(=O)N3CCN(C(C)c4ccccc4)CC3)c(Cl)cc12 (stereo not given) was read as GRK2 aptamer HTS 0, Myeloid diff 2 inactive, SKN-1 inh -6, Rin1 Abl inh -2, T cell modulator 251, GRK2 CP1 -23 and Aptamer quench SP 96.
Screening CC[C@]12CC[C@H](O)CC1=CCC1C2CC[C@]2(C)C(=O)CCC12 (stereo not given in full) returned GRK2 aptamer HTS 42*, Myeloid diff 2 inactive, SKN-1 inh -8, Rin1 Abl inh 0, T cell modulator 613, GRK2 confirm 2 12 and FAM quench SP 101.
Cc1cc(C)c(C)c(C(O)(C(=O)O)c2ccccc2)c1 (stereo not given) was read as Myeloid diff 2 inactive, SKN-1 inh 5 and Rin1 Abl inh -1.
`CC(C(N)=O)N1CC(c2ccc(Cl)cc2)CC1=O` (stereo not given) gave GRK2 aptamer HTS 50*, Myeloid diff 2 inactive, SKN-1 inh 9, Rin1 Abl inh -6, T cell modulator 327, Rce1 inhib inactive, GRK2 CP1 1 and Aptamer quench SP 98.
Screening Cc1ccc2c(c1)C1CN(C)CCC1N2C(=O)/C(C#N)=C/c1ccc2c(c1)OCO2 (stereo not given) returned GRK2 aptamer HTS 0, Myeloid diff 2 inactive, SKN-1 inh 4, Rin1 Abl inh 1, T cell modulator 542 and Rce1 inhib inactive.
For Cn1cc(C=O)c2nccnc21 the results were Myeloid diff 2 inactive, SKN-1 inh -1 and Rin1 Abl inh 2.
